The values that follow come from ChEMBL document CHEMBL3580569, “N-Substituted Quinolinonyl Diketo Acid Derivatives as HIV Integrase Strand Transfer Inhibitors and Their Activity against RNase H Function of Reverse Transcriptase” (J Med Chem, 2015).

For data set [1], the system named is Human immunodeficiency virus 1. Briefly: Antiviral activity against HIV-1 3B infected in human HeLa-CD4-LTR-beta-gal cells assessed as inhibition of viral replication by SpectraMax GEMINI-XS plate reader analysis. It is filed as functional, organism-based. To be noted: Human immunodeficiency virus 1, 3B. The essentials: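 HeLa-CD4-LTR-β-gal cells kept in DMEM, 10% serum, 0.5 mg/mL G418; seeded 10000 cells/well the day before. Drug 3-fold serially diluted over six points on cells (top 50 μM), then fresh medium or concentrated HIV-1(IIIB) supernatant added.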

In data set [2] the target is T1, Human immunodeficiency virus type 1 integrase (Human immunodeficiency virus 1, UniProt Q7ZJM1).
T1 sequence (Q7ZJM1 whole entry): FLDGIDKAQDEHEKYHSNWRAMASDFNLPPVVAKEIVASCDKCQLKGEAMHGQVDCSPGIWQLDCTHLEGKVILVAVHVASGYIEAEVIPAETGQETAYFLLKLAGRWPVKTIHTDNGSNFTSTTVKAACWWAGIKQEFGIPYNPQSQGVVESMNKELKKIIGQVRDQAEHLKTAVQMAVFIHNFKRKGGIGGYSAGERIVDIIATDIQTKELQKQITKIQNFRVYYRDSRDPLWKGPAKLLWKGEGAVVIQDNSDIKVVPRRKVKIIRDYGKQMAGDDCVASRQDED
The target of data set [3] is Human immunodeficiency virus type 1 reverse transcriptase (Human immunodeficiency virus 1) (UniProt Q72547). Briefly: Inhibition of RNase H function of HIV1 reverse transcriptase using DNA/RNA hybrid as substrate at 10 uM by fluorescence spectrometer analysis. In outline:
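RNase H activity of HIV-1 RT was measured with an RNA/DNA hybrid substrate at 250 nM final, with 150–800 ng RT, in 50 mM Tris-HCl pH 8.0, 60 mM KCl, 10 mM MgCl2 and 1% DMSO, against DMSO-only wells. Fluorescence (ex 485/em 520 nm) was read each minute over 10 min at 37 °C. Percent inhibition at 10 μM = 100(v0−vi)/v0 from initial rates, run in triplicate.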

The target in data set [4] is Human immunodeficiency virus type 1 reverse transcriptase (Human immunodeficiency virus 1, UniProt Q72547). Kind of data set: Inhibition of RNase H function of HIV1 reverse transcriptase using DNA/RNA hybrid as substrate by fluorescence spectrometer analysis.
Data set [5] has as its target T1, Human immunodeficiency virus type 1 integrase. The source holds these as a separate data set.
For the next data set, the system named is HeLa. Kind of data set: Cytotoxicity against human HeLa-CD4-LTR-beta-gal cells after 24 hrs by ATPlite reagent based luminescence analysis. It is filed as cell-based.
The nature of data set [6]: Selectivity index, ratio of CC50 for human HeLa-CD4-LTR-beta-gal cells to EC50 for HIV-1 3B infected in human HeLa-CD4-LTR-beta-gal cells. It is filed as toxicity. To be noted: read-out: Ratio CC50/EC50.

Where only a bound is given, the exact number is not on record here.

Regarding `COc1ccc(Cn2cc(C(=O)/C=C(\O)C(=O)O)c(=O)c3ccccc32)cc1`, the EC50 (usually the midpoint of the concentration-response curve) in data set [1] is more than 50 µM. In addition, the values for the concentration for half-maximal inhibition (IC50) in data set [2], in data set [4] and in data set [5] were 28 µM, more than 50 µM and 0.51 µM, respectively. In data set [3], the inhibition (usually the drop in the measured response relative to a control, in per cent) amounted to 45.8%.

`O=C(O)/C(O)=C/C(=O)c1cn(Cc2ccccc2F)c2cc(Cl)ccc2c1=O`: the concentration giving a half-maximal response (EC50) in data set [1] was 17 µM. For the same compound, the CC50 (usually the concentration giving 50% cytotoxicity) in the data set on HeLa was more than 50 µM. Further, the selectivity ratio in data set [6] is more than 2.9. For the same compound, in data set [4], 22.6 µM corresponded to half-maximal inhibition (IC50).

Turning to `O=C(O)/C(O)=C/C(=O)c1cn(Cc2c(F)cccc2F)c2ccccc2c1=O` [RDS-1984], the concentration giving a half-maximal response (EC50) in data set [1] was 8.1 µM. Also, the CC50 with HeLa is more than 50 µM. Moreover, in data set [6], the selectivity ratio was more than 6.2. Besides, the IC50 (in general, the concentration at which inhibition is half-maximal) in data set [2] turned out to be 0.7 µM; in data set [4], 10.8 µM; in data set [5], 0.019 µM.

Consider `CCOC(=O)/C(O)=C/C(=O)c1cn(Cc2cccc(Cl)c2F)c2ccccc2c1=O`, for which, in data set [1], the EC50 turned out to be 10 µM. Further, the CC50 in the data set on HeLa was more than 50 µM. In data set [6], the selectivity ratio was more than 5. Besides, the 50% inhibitory concentration (IC50) in data set [2] and in data set [5] was 1.08 µM throughout. Besides, in data set [3], the inhibition was determined as 21%.

In the case of `O=C(O)/C(O)=C/C(=O)c1cn(Cc2ccccc2F)c2ccccc2c1=O`, the concentration giving a half-maximal response (EC50) in data set [1] was 2.6 µM. Moreover, the CC50 in the data set with HeLa was more than 50 µM. Besides, in data set [6], the selectivity ratio was more than 19.2. The IC50 was 1.2 µM in data set [2], more than 50 µM in data set [4] and 0.016 µM in data set [5]. Also, the inhibition in data set [3] was determined as 45.1%.

For the compound `CCOC(=O)/C(O)=C/C(=O)c1cn(Cc2ccc(Cl)cc2Cl)c2ccccc2c1=O`, the EC50 in data set [1] was more than 50 µM. In data set [3], the inhibition was found to be 51%. In addition, the results for the IC50 in data set [4] and in data set [5] were more than 50 µM and more than 111 µM, respectively.

Regarding `O=C(O)/C(O)=C/C(=O)c1cn(Cc2ccc([N+](=O)[O-])cc2)c2ccccc2c1=O`, the EC50 in data set [1] is more than 50 µM. Further, the values for the IC50 in data set [2], in data set [4] and in data set [5] were 27 µM, 47 µM and 0.64 µM, respectively.

With `O=C(O)/C(O)=C/C(=O)c1cn(Cc2cccc(Cl)c2F)c2ccccc2c1=O`, the EC50 in data set [1] stood at 23.4 µM. In the data set on HeLa, this compound returned a 50% cytotoxic concentration (CC50) of more than 50 µM. Moreover, the selectivity ratio in data set [6] was more than 2.1. The IC50 in data set [2] stood at 1.75 µM; in data set [5], 0.018 µM. Moreover, in data set [3], the inhibition turned out to be 12%.

On to `O=C(O)/C(O)=C/C(=O)c1cn(Cc2ccc(Cl)cc2Cl)c2ccccc2c1=O`, for which the concentration for a half-maximal effect (EC50) in data set [1] was more than 50 µM. Besides, the IC50 came to 44.7 µM in data set [4] and 2.3 µM in data set [5].

In the case of `O=C(O)/C(O)=C/C(=O)c1cn(Cc2ccc(Cl)cc2)c2ccccc2c1=O`, in data set [1], the concentration for a half-maximal effect (EC50) is 0.87 µM. The 50% cytotoxic concentration (CC50) in the data set with HeLa was more than 50 µM. For the same compound, the selectivity ratio in data set [6] was more than 57.5. For the same compound, the IC50 was 22 µM in data set [2], more than 50 µM in data set [4] and 0.54 µM in data set [5]. The inhibition in data set [3] is 56.2%.

Consider `O=C(O)/C(O)=C/C(=O)c1cn(Cc2ccc3ccccc3c2)c2ccccc2c1=O`, for which, in data set [1], the concentration for a half-maximal effect (EC50) is 4.8 µM. Further, the CC50 in the data set on HeLa is more than 50 µM. Further, the selectivity ratio in data set [6] was more than 10.4. The values for the IC50 in data set [2] and in data set [5] were 18 µM and less than 0.45 µM, respectively. Also, the inhibition in data set [3] stood at 40.7%.

For the compound `CCOC(=O)/C(O)=C/C(=O)c1cn(Cc2ccc(F)c(Cl)c2)c2ccccc2c1=O`, in data set [1], the EC50 was 17.4 µM. Also, in the data set with HeLa, the cytotoxic concentration (CC50) was more than 50 µM. The selectivity ratio in data set [6] was more than 2.9. The IC50 in data set [2] was found to be 266 µM; in data set [5] it was 3.1 µM. The compound also yielded an inhibition in data set [3] of 18%.

As for `Cc1cc(C)cc(Cn2cc(C(=O)/C=C(\O)C(=O)O)c(=O)c3ccccc32)c1`, the EC50 in data set [1] was more than 50 µM. The values for the half-maximal inhibitory concentration (IC50) in data set [4] and in data set [5] were 37.8 µM and 0.05 µM, respectively.

In the case of `O=C(O)/C(O)=C/C(=O)c1cn(Cc2cc(F)ccc2F)c2ccccc2c1=O`, the 50% effective concentration (EC50) in data set [1] was more than 50 µM. Besides, the inhibition in data set [3] is 37%. For the same compound, the IC50 in data set [4] was more than 50 µM; in data set [5] it was 3.2 µM.

`O=C(O)/C(O)=C/C(=O)c1cn(Cc2cccc(F)c2)c2ccccc2c1=O`: the 50% effective concentration (EC50) in data set [1] stood at 28.2 µM. This compound had a CC50 with HeLa of more than 50 µM. Further, the selectivity ratio in data set [6] was more than 1.8. Further, the 50% inhibitory concentration (IC50) in data set [2] came to 4.6 µM; in data set [5], 0.015 µM. The same compound came in with an inhibition in data set [3] of 2.4%.

As for `O=C(O)/C(O)=C/C(=O)c1cn(Cc2ccccc2F)c2c(Cl)cccc2c1=O`, the concentration for a half-maximal effect (EC50) in data set [1] is more than 50 µM. Also, the 50% inhibitory concentration (IC50) is 20.5 µM in data set [2], more than 50 µM in data set [4] and 0.13 µM in data set [5]. Moreover, the inhibition in data set [3] is 45%.

Regarding `O=C(O)/C(O)=C/C(=O)c1cn(Cc2ccc(O)cc2)c2ccccc2c1=O`, the EC50 in data set [1] was more than 50 µM. The results for the 50% inhibitory concentration (IC50) in data set [2], in data set [4] and in data set [5] were more than 37 µM, 9.5 µM and 0.45 µM, respectively.

In the case of `O=C(O)/C(O)=C/C(=O)c1cn(Cc2cc(F)cc(F)c2)c2ccccc2c1=O`, the EC50 in data set [1] is more than 50 µM. Also, in data set [3], the inhibition stood at 30%. Besides, the IC50 is more than 50 µM in data set [4] and 0.22 µM in data set [5].

`CCOC(=O)/C(O)=C/C(=O)c1cn(Cc2ccc(C)cc2C)c2ccccc2c1=O`: the EC50 in data set [1] was more than 50 µM. This compound also displayed an inhibition in data set [3] of 33%. For the same compound, the IC50 in data set [4] was more than 50 µM; in data set [5], more than 111 µM.

As for `Cc1ccc(Cn2cc(C(=O)/C=C(\O)C(=O)O)c(=O)c3ccccc32)c(C)c1`, in data set [1], the half-maximal effective concentration (EC50) was more than 50 µM. Also, the half-inhibitory concentration (IC50) in data set [4] is 19.6 µM; in data set [5] it was 7 µM.

As for `COc1ccccc1Cn1cc(C(=O)/C=C(\O)C(=O)O)c(=O)c2ccccc21`, the half-maximal effective concentration (EC50) in data set [1] is 9.3 µM. The compound also gave a 50% cytotoxic concentration (CC50) in the data set with HeLa of more than 50 µM. In addition, the selectivity ratio in data set [6] was more than 5.4. Moreover, the concentration for half-maximal inhibition (IC50) was more than 4.1 µM in data set [2], 16.3 µM in data set [4] and 0.038 µM in data set [5].

For `CCOC(=O)/C(O)=C/C(=O)c1cn(Cc2ccccc2OC)c2ccccc2c1=O` [20, RDS-2163], the 50% effective concentration (EC50) in data set [1] is 2.6 µM. In the data set on HeLa, this compound showed a half-maximal cytotoxic concentration (CC50) of more than 50 µM. Besides, the selectivity ratio in data set [6] was more than 19.2. Moreover, the figures for the IC50 in data set [2] and in data set [5] were more than 333 µM and 1.4 µM, respectively. The compound further returned an inhibition in data set [3] of 11.4%.

Turning to `O=C(O)/C(O)=C/C(=O)c1cn(Cc2ccc(F)cc2F)c2ccccc2c1=O`, in data set [1], the EC50 came out at 13.8 µM. Further, the cytotoxic concentration (CC50) in the data set on HeLa was more than 50 µM. Also, the selectivity ratio in data set [6] is more than 3.6. Besides, the half-inhibitory concentration (IC50) is 35.9 µM in data set [4] and 0.01 µM in data set [5].

As for `O=C(O)/C(O)=C/C(=O)c1cn(Cc2ccc(F)c(F)c2)c2ccccc2c1=O`, in data set [1], the 50% effective concentration (EC50) stood at 16.2 µM. Besides, in the data set with HeLa, the half-maximal cytotoxic concentration (CC50) was more than 50 µM. Besides, the selectivity ratio in data set [6] was more than 3.1. In data set [3], this compound showed an inhibition of 44%. Besides, the IC50 was more than 50 µM in data set [4] and 0.11 µM in data set [5].

For `CCOC(=O)/C(O)=C/C(=O)c1cn(Cc2c(Cl)cccc2Cl)c2ccccc2c1=O`, the EC50 in data set [1] came to 30.2 µM. In addition, the CC50 in the data set with HeLa was more than 50 µM. Moreover, the selectivity ratio in data set [6] was more than 1.7. The inhibition in data set [3] stood at 55%. The results for the 50% inhibitory concentration (IC50) in data set [4] and in data set [5] were more than 50 µM and 32 µM, respectively.

On to `O=C(O)/C(O)=C/C(=O)c1cn(Cc2c(Cl)cccc2Cl)c2ccccc2c1=O`, for which the EC50 in data set [1] was more than 50 µM. In data set [3], this compound showed an inhibition of 86.3%. The values for the IC50 in data set [4] and in data set [5] were 10 µM and 0.27 µM, respectively.
